≈ marks a conversion by molar mass, not a printed value.

The experiment relates to MCF7. As to the kind of experiment: Cytotoxicity against human MCF7 cells assessed as inhibition of cell viability after 48 hrs by Sulforhodamine B assay. Type of experiment: functional, cell-based. As to conditions: MCF7, 48 h. An outline of the steps: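 MCF7 cells seeded at 10⁴ cells/well and left 24 h to attach. Compounds in DMSO diluted with saline were added at 0, 1, 2.5, 5 and 10 (triplicate wells per dose). After 48 h at 37 °C in 5% CO₂, cells were fixed with trichloroacetic acid and stained 30 min with 0.4% SRB in 1% acetic acid. Bound dye was recovered in Tris-EDTA and read on an ELISA reader. IC50 was taken from surviving fraction versus concentration curves.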
(Sulforhodamine B stains cellular protein and so reports cell mass.)
A word on the IC50: it is the concentration needed to halve the response being measured. In the case of `CSc1n[nH]c2nc3nc(-c4ccccc4)cc(-c4ccc(Cl)cc4)c3c(=O)n12`, the IC50 worked out at 3.89 µg/mL (≈ 9.26 µM).

On to `Cc1ccc(-c2n[nH]c3nc4nc(-c5ccccc5)cc(-c5ccc(Cl)cc5)c4c(=O)n23)cc1`, for which the IC50 came out at 9.07 µg/mL (≈ 19.6 µM).

As to `Nc1n[nH]c2nc3nc(-c4ccccc4)cc(-c4ccc(Cl)cc4)c3c(=O)n12`, the IC50 amounted to 3.74 µg/mL (≈ 9.62 µM).

In the case of `CCc1n[nH]c2nc3nc(-c4ccccc4)cc(-c4ccc(Cl)cc4)c3c(=O)n12`, the IC50 worked out at 14 µg/mL (≈ 34.8 µM).

For `O=c1c2c(-c3ccc(Cl)cc3)cc(-c3ccccc3)nc2nc2[nH]nc(-c3ccccc3)n12`, the IC50 amounted to 9.22 µg/mL (≈ 20.5 µM).

Consider `Cc1n[nH]c2nc3nc(-c4ccccc4)cc(-c4ccc(Cl)cc4)c3c(=O)n12`, for which the IC50 was more than 50 µg/mL.

Consider `CCOC(=O)CSc1n[nH]c2nc3nc(-c4ccccc4)cc(-c4ccc(Cl)cc4)c3c(=O)n12`, for which the IC50 was 4.5 µg/mL (≈ 9.15 µM).

With `O=c1c2c(-c3ccc(Cl)cc3)cc(-c3ccccc3)nc2nc2[nH]nc(SCc3ccccc3)n12`, the IC50 was 12.6 µg/mL (≈ 25.4 µM).

As to `O=c1[nH][nH]c2nc3nc(-c4ccccc4)cc(-c4ccc(Cl)cc4)c3c(=O)n12`, the 50% inhibitory concentration (IC50) was 24.3 µg/mL (≈ 62.3 µM).

Turning to `CCSc1n[nH]c2nc3nc(-c4ccccc4)cc(-c4ccc(Cl)cc4)c3c(=O)n12`, the IC50 amounted to 5.2 µg/mL (≈ 12 µM).

Consider `O=c1c2c(-c3ccc(Cl)cc3)cc(-c3ccccc3)nc2nc2[nH]nc(CCl)n12`, for which the IC50 was 11.7 µg/mL (≈ 27.7 µM).

Take `O=c1c2c(-c3ccc(Cl)cc3)cc(-c3ccccc3)nc2nc2[nH][nH]c(=S)n12`: the IC50 was 6.78 µg/mL (≈ 16.7 µM).

Turning to `O=c1c2c(-c3ccc(Cl)cc3)cc(-c3ccccc3)nc2nc2[nH]ncn12`, the IC50 turned out to be 21.6 µg/mL (≈ 57.8 µM).

In the case of `O=c1[nH]c(=S)[nH]c2nc(-c3ccccc3)cc(-c3ccc(Cl)cc3)c12`, the IC50 was determined as 5.11 µg/mL (≈ 14 µM).

The values are drawn from ChEMBL document CHEMBL1781954, “Synthesis and antitumor activity of novel pyrido[2,3-d][1,2,4]triazolo[4,3-a]pyrimidin-5-one derivatives” (Eur J Med Chem, 2011).
